Dynein cargo inh: blocks dynein driven cargo transport along microtubules. 3617.4 mouse cells, GR-EGFP nuclear translocation imaging; test concentration mostly 20 µM; stimulated with dexamethasone, 1 µM; hits give low values. z-score, hits read low. 220,000 compounds, 0.47% hits;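 active = plate z-score of nuclear minus cytoplasmic receptor signal below a set negative limit, without overly bright fluorescence or cell loss, cut at about -3.5 in these data, passing the limit was not always enough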;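 note: z-score of nuclear minus cytoplasmic ring GR-EGFP intensity difference per well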
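Buffer or medium: tetracycline-free induction medium containing charcoal-stripped FBS / Reagent: dexamethasone agonist, 1.0 µM final, for 30 min / Technique: automated 10x imaging of fixed Hoechst-stained cells / Times: induction 48 h, compound 1 h, agonist 30 min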
CHOP inh: blocks CHOP induction under ER stress; CHO-K1 CHOP-promoter luciferase, tunicamycin-induced, 15-18 h; inhibition, % at 10 µM; 220,000 compounds, 3.8% hits; AID 2732;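 active = compounds that reduced the stress-induced luciferase reporter signal by more than about 70% of percent inhibition, limit read from the data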;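 note: 0% = tunicamycin plus vehicle and 100% = wells without tunicamycin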
UPR CHOP act: activators of apoptotic arm of unfolded protein response (CHOP); CHO-CHOP luciferase reporter, UPR activation, luminescence; percent of tunicamycin response over DMSO baseline; activation, % at 10 µM; 330,000 compounds, 0.34% hits;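 active = at 10 µM dose, activation of 40% or more, normalized to positive control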;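 note: 100% = tunicamycin at 10 µg/mL and 0% = DMSO alone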
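System: CHO CHOP reporter cells. Amount: 500 cells per well. Buffer or medium: F12 medium, 10% FBS. Compound dosing: one dose, 10 µM in 0.5% DMSO. Incubation: 6 h compound exposure at 37 °C after overnight seeding. Technique: Steady-Glo luciferase luminescence. Benchmarks: tunicamycin and DMSO controls.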
L major viab: inhibitors of Leishmania major promastigote growth | Leishmania major promastigotes, resazurin fluorescence viability | AID 1063 | inhibition, % at 10 µM | 200,000 compounds, 9% hits; in the data active = inhibition above about 50%;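 note: promastigotes grown with compound for 44 hours at 28 °C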
T cruzi inh: blocks replication of Trypanosoma cruzi; T. cruzi beta-gal in NIH3T3, luminescence, 90 h; inhibition, % (no concentration beside the values); 300,000 compounds, 1.4% hits; AID 1885;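 active = mean inhibition across valid replicates above about 55%, limit read from the data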;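 note: signal also drops with host cell toxicity which is not excluded here; 0% = plate median of DMSO wells and 100% = zero luminescence signal; higher percent means less beta-gal luminescence so fewer parasites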
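Assay system: NIH/3T3 host cells with β-galactosidase reporter T. cruzi; input: 5,000 host fibroblasts per well; compound: single 50 nL compound addition per well in DMSO; timing: ≥90 h infection period, 3 h prior cell attachment; measured by: GalScreen β-gal luminescence, detergent lysis, 60 min; evaluation: percent inhibition of parasite-derived β-gal signal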
XBP1 UPR activ: activators of adaptive arm of unfolded protein response (XBP1). CHO-XBP1 luciferase reporter, IRE1-XBP1 UPR activation, luminescence; percent of tunicamycin response, DMSO as zero. 330,000 compounds, 0.33% hits. AID 463104. activation, % at 20 µM;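 active = versus positive control, 20 µM dose yields 30% or more activation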;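 note: 100% = tunicamycin at 10 µg/mL and 0% = DMSO only wells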
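Material – CHO cell line with stable XBP1 luciferase reporter · Buffer or medium – F12 plus 10% FBS · Compound – single point, 20 µM final compound, 1% DMSO · Schedule – 16-18 h cell attachment at 37 °C, then 6 h compound exposure · Signal – Steady-Glo luminescence read · Benchmarks – high control tunicamycin 10 µg/mL final, low control DMSO vehicle only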
Starred values were filed as active, the others as inactive. The sample as a whole holds a higher share of hits than the screen did.

Results for CC(C)COc1ccc(C(=O)Nc2scc(-c3ccc(Cl)cc3Cl)c2C(N)=O)cc1 ?
Dynein cargo inh: -0.55; CHOP inh: -12; UPR CHOP act: -1; L major viab: -6; T cruzi inh: 55*; XBP1 UPR activ: -1

Results for O=C(CSc1ccc2c(c1)OCCO2)Nc1ccc2c(c1)OCO2 ?
Dynein cargo inh: -0.64; CHOP inh: 7; UPR CHOP act: 1; L major viab: 0; T cruzi inh: -14; XBP1 UPR activ: -1

What do the screens show for `COc1ccc(S(=O)(=O)N2CCCCCC2)cc1C(=O)Nc1ccc(C(=O)N(C)C)cc1`?
UPR CHOP act: 0; XBP1 UPR activ: -1

How did CCN=c1scc(-c2ccco2)n1/N=C/c1ccc(O)cc1 do in these assays?
Dynein cargo inh: 1.5; CHOP inh: 76*; UPR CHOP act: 5; L major viab: 13; T cruzi inh: -14; XBP1 UPR activ: 7

Results for S=C1NC2(CCCCC2)NN1c1ccccc1 ?
Dynein cargo inh: -1.2; CHOP inh: 14; UPR CHOP act: 0; L major viab: 81*; T cruzi inh: 6; XBP1 UPR activ: -2

What do the screens show for `COc1cc(SC)ccc1C(=O)Nc1cccc(S(=O)(=O)NC2=NCCCCC2)c1`?
UPR CHOP act: 0; T cruzi inh: 12; XBP1 UPR activ: 3

What do the screens show for `COC(=O)c1ccc(NC(=O)CNc2ccccc2)cc1`?
Dynein cargo inh: -1.6; CHOP inh: -17; UPR CHOP act: 6; L major viab: 76*; T cruzi inh: 4; XBP1 UPR activ: 0

Results for CN(Cc1ccccc1)C(=O)c1ccc([N+](=O)[O-])o1 ?
Dynein cargo inh: -0.38; CHOP inh: 29; UPR CHOP act: -2; L major viab: 86*; T cruzi inh: 53; XBP1 UPR activ: 2

How did CCc1c(C)c(C#N)c2nc3ccccc3n2c1NCC1CCCO1 (configuration not stated) do in these assays?
Dynein cargo inh: -0.18; CHOP inh: 4; UPR CHOP act: 2; L major viab: 68*; T cruzi inh: 38; XBP1 UPR activ: -1

What do the screens show for `O=C(N/N=C/c1ccc([N+](=O)[O-])s1)c1ccccc1`?
Dynein cargo inh: 0.52; CHOP inh: -11; UPR CHOP act: 1; L major viab: 100*; T cruzi inh: 48; XBP1 UPR activ: 9

What do the screens show for `Cn1c(=O)c2c(ncn2CC(=O)NC(C)(C)C)n(C)c1=O`?
Dynein cargo inh: 0.091; CHOP inh: 1; UPR CHOP act: 0; L major viab: -1; T cruzi inh: -13; XBP1 UPR activ: 0

What do the screens show for `COCCN(CCOC)c1nc(-c2ccc(C)cc2)nc2ccccc12`?
UPR CHOP act: 3; T cruzi inh: 24; XBP1 UPR activ: -1

Results for CSC(=CC(=O)c1ccc(F)cc1)SC ?
Dynein cargo inh: 0.25; CHOP inh: 6; UPR CHOP act: 1; T cruzi inh: -8; XBP1 UPR activ: 3

How did Cc1cc(C)n(CC(=O)O)n1 do in these assays?
Dynein cargo inh: -0.11; CHOP inh: -25; UPR CHOP act: 1; L major viab: -2; T cruzi inh: 2; XBP1 UPR activ: -1

How did CCN(CC)c1nc(OCCNC(=O)Nc2ccccc2)nc(N(CC)CC)n1 do in these assays?
Dynein cargo inh: -0.24; CHOP inh: 90*; UPR CHOP act: -1; L major viab: 26; T cruzi inh: 34; XBP1 UPR activ: -4

How did CC1=CC(=C2C(=O)c3ccccc3C2=O)C=C(C)O1 do in these assays?
Dynein cargo inh: -0.34; CHOP inh: -16; UPR CHOP act: 2; L major viab: 7; T cruzi inh: 0; XBP1 UPR activ: 4

How did C/C=C(/C)C(=O)OC1c2c(ccc3ccc(=O)oc23)OC(C)(C)C1OC(C)=O (configuration not stated) do in these assays?
Dynein cargo inh: 1.1; CHOP inh: 12; UPR CHOP act: 0; L major viab: 67*; T cruzi inh: 4; XBP1 UPR activ: 0

What do the screens show for `CC(C)C(c1nnnn1Cc1ccccc1)N1CCN(Cc2ccco2)CC1` (configuration not stated)?
Dynein cargo inh: 0.16; CHOP inh: 24; UPR CHOP act: 1; L major viab: 9; T cruzi inh: 45; XBP1 UPR activ: -4

Assay outcomes deposited in PubChem by several laboratories.
